Experiments:
Pancreas [1] = test: Biodistribution in ddY mouse pancreas at 0.2 to 0.4 uCi, iv after 30 mins; assay type: ADME, organism-based; details: in vivo, 0.5 h
Summary of the method: (§1)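 Radiotracer (0.2–0.4 μCi) given as a single tail-vein injection of 100 μL saline containing 10 μL ethanol to normal ddY mice (5 weeks old, 25–30 g). Mice were sacrificed at set times after injection. Organs were excised and weighed, and radioactivity was counted in an automatic gamma counter.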

Stomach [2] = test: Biodistribution in ddY mouse stomach at 0.2 to 0.4 uCi, iv after 10 mins measured per gram of organ; assay type: ADME, organism-based; details: in vivo; summary of the method: as §1
Spleen [3] = test: Biodistribution in ddY mouse spleen at 0.2 to 0.4 uCi, iv after 60 mins; assay type: ADME, organism-based; details: in vivo, 1 h; summary of the method: as §1
Spleen [4] = test: Biodistribution in ddY mouse spleen at 0.2 to 0.4 uCi, iv after 10 mins; assay type: ADME, organism-based; details: in vivo; summary of the method: as §1
Liver [5] = test: Biodistribution in ddY mouse liver at 0.2 to 0.4 uCi, iv after 30 mins; assay type: ADME, organism-based; details: in vivo, 0.5 h; summary of the method: as §1
Stomach [6] = test: Biodistribution in ddY mouse stomach at 0.2 to 0.4 uCi, iv after 30 mins measured per gram of organ; assay type: ADME, organism-based; details: in vivo, 0.5 h; summary of the method: as §1
Brain [7] = test: Biodistribution in ddY mouse brain at 0.2 to 0.4 uCi, iv after 30 mins; assay type: ADME, organism-based; details: in vivo, 0.5 h; summary of the method: as §1
Blood [8] = test: Biodistribution in ddY mouse blood at 0.2 to 0.4 uCi, iv after 60 mins; assay type: ADME, organism-based; details: in vivo, 1 h; summary of the method: as §1
Blood [9] = test: Biodistribution in ddY mouse blood at 0.2 to 0.4 uCi, iv after 2 mins; assay type: ADME, organism-based; details: in vivo; summary of the method: as §1
Pancreas [10] = test: Biodistribution in ddY mouse pancreas at 0.2 to 0.4 uCi, iv after 60 mins; assay type: ADME, organism-based; details: in vivo, 1 h; summary of the method: as §1
Heart [11] = test: Biodistribution in ddY mouse heart at 0.2 to 0.4 uCi, iv after 30 mins; assay type: ADME, organism-based; details: in vivo, 0.5 h; summary of the method: as §1
Blood [12] = test: Biodistribution in ddY mouse blood at 0.2 to 0.4 uCi, iv after 30 mins; assay type: ADME, organism-based; details: in vivo, 0.5 h; summary of the method: as §1
Blood [13] = test: Biodistribution in ddY mouse blood at 0.2 to 0.4 uCi, iv after 10 mins; assay type: ADME, organism-based; details: in vivo; summary of the method: as §1
Kidney [14] = test: Biodistribution in ddY mouse kidney at 0.2 to 0.4 uCi, iv after 30 mins; assay type: ADME, organism-based; details: in vivo, 0.5 h; summary of the method: as §1
Kidney [15] = test: Biodistribution in ddY mouse kidney at 0.2 to 0.4 uCi, iv after 60 mins; assay type: ADME, organism-based; details: in vivo, 1 h; summary of the method: as §1
Intestine [16] = test: Biodistribution in ddY mouse intestine at 0.2 to 0.4 uCi, iv after 60 mins; assay type: ADME, organism-based; details: in vivo, 1 h; summary of the method: as §1
Brain [17] = test: Biodistribution in ddY mouse brain at 0.2 to 0.4 uCi, iv after 60 mins; assay type: ADME, organism-based; details: in vivo, 1 h; summary of the method: as §1
Brain [18] = test: Biodistribution in ddY mouse brain at 0.2 to 0.4 uCi, iv after 10 mins; assay type: ADME, organism-based; details: in vivo; summary of the method: as §1
Heart [19] = test: Biodistribution in ddY mouse heart at 0.2 to 0.4 uCi, iv after 60 mins; assay type: ADME, organism-based; details: in vivo, 1 h; summary of the method: as §1
Intestine [20] = test: Biodistribution in ddY mouse intestine at 0.2 to 0.4 uCi, iv after 2 mins; assay type: ADME, organism-based; details: in vivo; summary of the method: as §1
Heart [21] = test: Biodistribution in ddY mouse heart at 0.2 to 0.4 uCi, iv after 10 mins; assay type: ADME, organism-based; details: in vivo; summary of the method: as §1
Spleen [22] = test: Biodistribution in ddY mouse spleen at 0.2 to 0.4 uCi, iv after 2 mins; assay type: ADME, organism-based; details: in vivo; summary of the method: as §1
Brain [23] = test: Biodistribution in ddY mouse brain at 0.2 to 0.4 uCi, iv after 2 mins; assay type: ADME, organism-based; details: in vivo; summary of the method: as §1
Spleen [24] = test: Biodistribution in ddY mouse spleen at 0.2 to 0.4 uCi, iv after 30 mins; assay type: ADME, organism-based; details: in vivo, 0.5 h; summary of the method: as §1
Heart [25] = test: Biodistribution in ddY mouse heart at 0.2 to 0.4 uCi, iv after 2 mins; assay type: ADME, organism-based; details: in vivo; summary of the method: as §1
Stomach [26] = test: Biodistribution in ddY mouse stomach at 0.2 to 0.4 uCi, iv after 2 mins measured per gram of organ; assay type: ADME, organism-based; details: in vivo; summary of the method: as §1
Liver [27] = test: Biodistribution in ddY mouse liver at 0.2 to 0.4 uCi, iv after 2 mins; assay type: ADME, organism-based; details: in vivo; summary of the method: as §1
Liver [28] = test: Biodistribution in ddY mouse liver at 0.2 to 0.4 uCi, iv after 60 mins; assay type: ADME, organism-based; details: in vivo, 1 h; summary of the method: as §1
Intestine [29] = test: Biodistribution in ddY mouse intestine at 0.2 to 0.4 uCi, iv after 10 mins; assay type: ADME, organism-based; details: in vivo; summary of the method: as §1
Liver [30] = test: Biodistribution in ddY mouse liver at 0.2 to 0.4 uCi, iv after 10 mins; assay type: ADME, organism-based; details: in vivo; summary of the method: as §1
Pancreas [31] = test: Biodistribution in ddY mouse pancreas at 0.2 to 0.4 uCi, iv after 2 mins; assay type: ADME, organism-based; details: in vivo; summary of the method: as §1
Stomach [32] = test: Biodistribution in ddY mouse stomach at 0.2 to 0.4 uCi, iv after 60 mins measured per gram of organ; assay type: ADME, organism-based; details: in vivo, 1 h; summary of the method: as §1
Pancreas [33] = test: Biodistribution in ddY mouse pancreas at 0.2 to 0.4 uCi, iv after 10 mins; assay type: ADME, organism-based; details: in vivo; summary of the method: as §1
Kidney [34] = test: Biodistribution in ddY mouse kidney at 0.2 to 0.4 uCi, iv after 10 mins; assay type: ADME, organism-based; details: in vivo; summary of the method: as §1
Intestine [35] = test: Biodistribution in ddY mouse intestine at 0.2 to 0.4 uCi, iv after 30 mins; assay type: ADME, organism-based; details: in vivo, 0.5 h; summary of the method: as §1
Kidney [36] = test: Biodistribution in ddY mouse kidney at 0.2 to 0.4 uCi, iv after 2 mins; assay type: ADME, organism-based; details: in vivo; summary of the method: as §1
Brain [37] = test: In vivo binding affinity to amyloid beta 42 in Tg2576 mouse brain by neuropathological staining; assay type: ADME, organism-based
[38] = Displacement of [125I]IMPY from amyloid beta42 by gamma counting
Brain [39] = test: In vivo binding affinity to amyloid beta 42 in mouse brain by neuropathological staining; assay type: ADME, organism-based

Structure (SMILES) | Drug uptake (Pancreas [1]) [% ID/g] | Drug uptake (Stomach [2]) [%ID] | Drug uptake (Spleen [3]) [% ID/g] | Drug uptake (Spleen [4]) [% ID/g] | Drug uptake (Liver [5]) [% ID/g] | Drug uptake (Stomach [6]) [%ID] | Drug uptake (Brain [7]) [% ID/g] | Drug uptake (Blood [8]) [% ID/g] | Drug uptake (Blood [9]) [% ID/g] | Drug uptake (Pancreas [10]) [% ID/g] | Drug uptake (Heart [11]) [% ID/g] | Drug uptake (Blood [12]) [% ID/g] | Drug uptake (Blood [13]) [% ID/g] | Drug uptake (Kidney [14]) [% ID/g] | Drug uptake (Kidney [15]) [% ID/g] | Drug uptake (Intestine [16]) [% ID/g] | Drug uptake (Brain [17]) [% ID/g] | Drug uptake (Brain [18]) [% ID/g] | Drug uptake (Heart [19]) [% ID/g] | Drug uptake (Intestine [20]) [% ID/g] | other results
OCCOc1ccc(-c2cc3cc([125I])ccc3[nH]2)cc1 | 3.57 | 1.97 | 2.39 | 7.09 | 13.42 | 2.11 | 1.93 | 0.8 | 4.07 | 2.22 | 2.97 | 1.26 | 1.6 | 6.77 | 2.76 | 18.98 | 1.82 | 2.62 | 1.36 | 1.97 | Drug uptake (Heart [21]): 5.84 % ID/g; Drug uptake (Spleen [22]): 7.56 % ID/g; Drug uptake (Brain [23]): 2.13 % ID/g; Drug uptake (Spleen [24]): 4.75 % ID/g; Drug uptake (Heart [25]): 12.91 % ID/g; Drug uptake (Stomach [26]): 0.97 %ID; Drug uptake (Liver [27]): 17.69 % ID/g; Drug uptake (Liver [28]): 8.17 % ID/g; Drug uptake (Intestine [29]): 5.76 % ID/g; Drug uptake (Liver [30]): 16.77 % ID/g; Drug uptake (Pancreas [31]): 5.55 % ID/g; Drug uptake (Stomach [32]): 1.62 %ID; Drug uptake (Pancreas [33]): 5.59 % ID/g; Drug uptake (Kidney [34]): 9.35 % ID/g; Drug uptake (Intestine [35]): 11.32 % ID/g; Drug uptake (Kidney [36]): 11.93 % ID/g
CNc1ccc(-c2cc3cc([125I])ccc3[nH]2)cc1 | 2.12 | 1.34 | 5.89 | 19.67 | 23.07 | 2.55 | 1.42 | 0.8 | 3.77 | 1.27 | 2.96 | 1.36 | 1.71 | 3.84 | 2.61 | 9.48 | 0.83 | 1.68 | 1.88 | 0.97 | Drug uptake (Heart [21]): 3.59 % ID/g; Drug uptake (Spleen [22]): 7.83 % ID/g; Drug uptake (Brain [23]): 1.1 % ID/g; Drug uptake (Spleen [24]): 10.34 % ID/g; Drug uptake (Heart [25]): 5.68 % ID/g; Drug uptake (Stomach [26]): 0.52 %ID; Drug uptake (Liver [27]): 22.85 % ID/g; Drug uptake (Liver [28]): 15.89 % ID/g; Drug uptake (Intestine [29]): 3.57 % ID/g; Drug uptake (Liver [30]): 26.83 % ID/g; Drug uptake (Pancreas [31]): 2.31 % ID/g; Drug uptake (Stomach [32]): 1.68 %ID; Drug uptake (Pancreas [33]): 2.87 % ID/g; Drug uptake (Kidney [34]): 4.31 % ID/g; Drug uptake (Intestine [35]): 8.54 % ID/g; Drug uptake (Kidney [36]): 5.53 % ID/g
COc1ccc(-c2cc3cc(I)ccc3[nH]2)cc1 |  |  |  |  |  |  |  |  |  |  |  |  |  |  |  |  |  |  |  |  | Activity (Brain [37]): Active; Ki [38]: 20.2 nM
CN(C)c1ccc(-c2cc3cc(I)ccc3[nH]2)cc1 |  |  |  |  |  |  |  |  |  |  |  |  |  |  |  |  |  |  |  |  | Ki [38]: 4.24 nM; Activity (Brain [39]): Not Active
CN(C)c1ccc(-c2cc3cc([125I])ccc3[nH]2)cc1 | 3.1 | 10.65 | 2.24 | 3.28 | 3.55 | 17.77 | 0.96 | 3.29 | 6.18 | 2.3 | 1.87 | 3.68 | 4.53 | 4.58 | 4.71 | 6.08 | 0.71 | 1.19 | 1.84 | 1.8 | Drug uptake (Heart [21]): 4.82 % ID/g; Drug uptake (Spleen [22]): 4.13 % ID/g; Drug uptake (Brain [23]): 1.19 % ID/g; Drug uptake (Spleen [24]): 2.6 % ID/g; Drug uptake (Heart [25]): 8.08 % ID/g; Drug uptake (Stomach [26]): 4.03 %ID; Drug uptake (Liver [27]): 10.2 % ID/g; Drug uptake (Liver [28]): 3.24 % ID/g; Drug uptake (Intestine [29]): 3.09 % ID/g; Drug uptake (Liver [30]): 5.14 % ID/g; Drug uptake (Pancreas [31]): 5.21 % ID/g; Drug uptake (Stomach [32]): 16.26 %ID; Drug uptake (Pancreas [33]): 4.13 % ID/g; Drug uptake (Kidney [34]): 4.46 % ID/g; Drug uptake (Intestine [35]): 4.52 % ID/g; Drug uptake (Kidney [36]): 9.49 % ID/g
COc1ccc(-c2cc3cc([125I])ccc3[nH]2)cc1 | 1.95 | 1.38 | 2.02 | 3.43 | 10.38 | 2.67 | 1.36 | 0.74 | 3.59 | 1.29 | 1.47 | 1.38 | 1.97 | 2.89 | 2.05 | 20.35 | 1.16 | 2.07 | 1.06 | 1.9 | Drug uptake (Heart [21]): 2.97 % ID/g; Drug uptake (Spleen [22]): 4.22 % ID/g; Drug uptake (Brain [23]): 2.11 % ID/g; Drug uptake (Spleen [24]): 2.96 % ID/g; Drug uptake (Heart [25]): 7.72 % ID/g; Drug uptake (Stomach [26]): 0.72 %ID; Drug uptake (Liver [27]): 17.81 % ID/g; Drug uptake (Liver [28]): 8.22 % ID/g; Drug uptake (Intestine [29]): 6.85 % ID/g; Drug uptake (Liver [30]): 13.96 % ID/g; Drug uptake (Pancreas [31]): 4.54 % ID/g; Drug uptake (Stomach [32]): 3.06 %ID; Drug uptake (Pancreas [33]): 3.94 % ID/g; Drug uptake (Kidney [34]): 4.96 % ID/g; Drug uptake (Intestine [35]): 12.32 % ID/g; Drug uptake (Kidney [36]): 8.76 % ID/g
